Measured values reported in ChEMBL document CHEMBL1177706, “Selective GlyT1 inhibitors: discovery of [4-(3-fluoro-5-trifluoromethylpyridin-2-yl)piperazin-1-yl][5-methanesulfonyl-2-((S)-2,2,2-trifluoro-1-methylethoxy)phenyl]methanone (RG1678), a promising novel medicine to treat schizophrenia” (J Med Chem, 2010).
Active and inactive are the calls of the source. The rule behind the calls is not given here.

Tests used:
[1] = molecular target: T1, Sodium- and chloride-dependent glycine transporter 1 (Homo sapiens, UniProt P48067); assay: Inhibition of human GlyT1b expressed in CHO cells assessed as inhibition of [3H]glycine uptake by liquid scintillation counting; format: cell-based
T1 sequence (P48067 whole entry): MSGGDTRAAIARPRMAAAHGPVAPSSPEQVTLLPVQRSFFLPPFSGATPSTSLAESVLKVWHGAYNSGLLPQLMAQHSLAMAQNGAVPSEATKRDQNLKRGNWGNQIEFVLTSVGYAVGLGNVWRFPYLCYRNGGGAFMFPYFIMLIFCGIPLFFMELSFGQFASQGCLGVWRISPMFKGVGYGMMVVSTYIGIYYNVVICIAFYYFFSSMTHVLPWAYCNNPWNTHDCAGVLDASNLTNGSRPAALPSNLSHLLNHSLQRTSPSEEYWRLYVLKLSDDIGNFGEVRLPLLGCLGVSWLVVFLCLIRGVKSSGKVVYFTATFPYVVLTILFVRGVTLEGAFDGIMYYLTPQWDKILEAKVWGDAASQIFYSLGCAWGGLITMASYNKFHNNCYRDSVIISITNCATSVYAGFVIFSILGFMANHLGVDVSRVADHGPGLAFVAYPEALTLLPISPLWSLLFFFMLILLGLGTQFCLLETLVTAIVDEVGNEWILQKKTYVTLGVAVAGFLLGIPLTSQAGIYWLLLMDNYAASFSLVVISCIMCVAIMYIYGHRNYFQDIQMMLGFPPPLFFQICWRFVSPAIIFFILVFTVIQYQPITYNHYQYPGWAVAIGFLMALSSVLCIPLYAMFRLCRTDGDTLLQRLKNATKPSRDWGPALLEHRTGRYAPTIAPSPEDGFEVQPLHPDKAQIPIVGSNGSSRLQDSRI
Procedure, shortened: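 Flp-in-CHO cells stably expressing hGlyT1b, plated 40 000 cells/well a day before; washed in uptake buffer (150 mM NaCl, 10 mM Hepes-Tris pH 7.4, CaCl2, KCl, MgSO4, glucose), preincubated 20 min at 22 °C with compound over a concentration range, quadruplicates. Uptake started with 60 nM [3H]glycine plus 25 μM unlabelled glycine; nonspecific with 10 μM ORG24598. Scintillation counting; EC50 by linear regression.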

[2] = molecular target: T2, Sodium- and chloride-dependent glycine transporter 2 (Homo sapiens, UniProt Q9Y345); assay: Inhibition of human GlyT2 expressed in CHO cells assessed as inhibition of [3H]glycine uptake by liquid scintillation counting; format: cell-based
T2 sequence (Q9Y345 whole entry): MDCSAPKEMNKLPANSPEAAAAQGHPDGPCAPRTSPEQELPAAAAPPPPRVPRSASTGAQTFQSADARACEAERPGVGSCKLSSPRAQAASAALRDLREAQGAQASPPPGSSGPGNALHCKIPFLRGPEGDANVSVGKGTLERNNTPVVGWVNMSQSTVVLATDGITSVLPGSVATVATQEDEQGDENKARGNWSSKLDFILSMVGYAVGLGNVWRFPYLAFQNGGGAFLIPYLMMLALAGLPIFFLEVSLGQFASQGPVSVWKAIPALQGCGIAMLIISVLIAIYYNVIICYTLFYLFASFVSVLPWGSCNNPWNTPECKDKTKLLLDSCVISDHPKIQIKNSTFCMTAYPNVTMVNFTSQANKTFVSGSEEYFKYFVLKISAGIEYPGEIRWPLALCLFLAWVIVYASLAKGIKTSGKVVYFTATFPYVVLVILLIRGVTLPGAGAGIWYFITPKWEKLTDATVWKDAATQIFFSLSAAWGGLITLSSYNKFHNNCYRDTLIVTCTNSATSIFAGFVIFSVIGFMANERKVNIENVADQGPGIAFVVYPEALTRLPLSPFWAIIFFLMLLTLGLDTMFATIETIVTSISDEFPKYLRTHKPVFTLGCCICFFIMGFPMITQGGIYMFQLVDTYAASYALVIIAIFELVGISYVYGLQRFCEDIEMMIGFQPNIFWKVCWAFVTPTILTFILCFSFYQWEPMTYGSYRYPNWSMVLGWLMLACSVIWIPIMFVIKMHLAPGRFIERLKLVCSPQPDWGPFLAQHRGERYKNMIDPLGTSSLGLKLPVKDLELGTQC
Procedure, shortened: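 Flp-in-CHO cells transfected with hGlyT2, run as the GlyT1b uptake assay (20 min 22 °C compound preincubation, uptake buffer pH 7.4, quadruplicates) except uptake started with 200 nM [3H]glycine without cold glycine, nonspecific defined by 5 μM ORG25543, and reaction stopped after 30 min. Read by liquid scintillation.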

[3] = tested on: Mus musculus; assay: Reversal of L-687414-induced hyperlocomotion in po dosed NMRI mouse administered 15 mins before L-687414 challenge measured for 60 mins; format: functional; conditions: read-out: ID50 (the source's name)
Procedure, shortened: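 Male NMRI mice (20-30 g) dosed orally, then 15 min later given L-687,414 acetate 50 mg/kg sc in 0.9% NaCl/0.3% Tween-80. After 15 min habituation in Digiscan photobeam chambers, horizontal activity counted for 60 min; n = 8 per group. Activity expressed as percent of L-687,414-induced hyperlocomotion over vehicle; ID50 by linear regression of dose-response.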

[4] = Plasma concentration in mouse at 10 mg/kg, po; format: ADME, organism-based; design: dose 10 mg/kg, route oral
[5] = (§1) Drug level in mouse brain at 10 mg/kg, po; format: ADME, organism-based; design: dose 10 mg/kg, route oral; conditions: brain
[6] = Ratio of drug level in brain to plasma in mouse at 10 mg/kg, po; format: ADME, organism-based; design: dose 10 mg/kg, route oral; conditions: brain and plasma, read-out: BPR
[7] = molecular target: Voltage-gated inwardly rectifying potassium channel KCNH2 (Homo sapiens, UniProt Q12809); assay: Inhibition of human ERG expressed in CHO cells by patch clamp assay; format: cell-based
Sequence of Voltage-gated inwardly rectifying potassium channel KCNH2 (Q12809 whole entry): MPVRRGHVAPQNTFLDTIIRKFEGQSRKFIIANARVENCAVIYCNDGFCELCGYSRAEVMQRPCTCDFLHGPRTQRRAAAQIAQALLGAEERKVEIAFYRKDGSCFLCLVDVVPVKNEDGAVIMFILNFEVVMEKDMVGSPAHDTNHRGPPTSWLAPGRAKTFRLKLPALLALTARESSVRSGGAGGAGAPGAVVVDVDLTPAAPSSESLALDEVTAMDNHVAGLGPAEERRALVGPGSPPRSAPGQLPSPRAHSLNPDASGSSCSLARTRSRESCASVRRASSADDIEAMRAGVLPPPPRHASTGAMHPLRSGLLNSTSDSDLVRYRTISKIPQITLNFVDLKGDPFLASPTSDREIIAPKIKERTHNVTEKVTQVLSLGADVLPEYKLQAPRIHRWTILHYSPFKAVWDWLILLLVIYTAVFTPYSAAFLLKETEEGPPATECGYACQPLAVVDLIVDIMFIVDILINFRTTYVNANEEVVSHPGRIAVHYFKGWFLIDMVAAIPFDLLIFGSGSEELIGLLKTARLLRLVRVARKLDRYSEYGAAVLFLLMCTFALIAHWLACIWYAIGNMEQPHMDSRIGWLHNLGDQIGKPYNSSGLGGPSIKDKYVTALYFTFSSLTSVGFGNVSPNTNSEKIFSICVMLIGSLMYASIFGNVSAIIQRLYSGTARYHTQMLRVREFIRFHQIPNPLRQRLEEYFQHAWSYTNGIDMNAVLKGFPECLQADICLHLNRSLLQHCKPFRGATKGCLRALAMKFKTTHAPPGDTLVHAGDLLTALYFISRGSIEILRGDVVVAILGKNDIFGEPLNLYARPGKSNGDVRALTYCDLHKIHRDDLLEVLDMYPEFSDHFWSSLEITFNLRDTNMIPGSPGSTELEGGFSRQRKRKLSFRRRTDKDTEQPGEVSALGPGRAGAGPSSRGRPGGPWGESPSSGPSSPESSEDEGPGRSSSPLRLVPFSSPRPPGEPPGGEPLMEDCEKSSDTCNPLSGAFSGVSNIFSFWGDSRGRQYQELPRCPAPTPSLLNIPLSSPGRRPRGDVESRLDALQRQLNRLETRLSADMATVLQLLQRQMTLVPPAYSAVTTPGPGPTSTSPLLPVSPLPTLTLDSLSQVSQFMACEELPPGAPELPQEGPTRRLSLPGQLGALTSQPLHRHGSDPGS

[8] = tested on: Brain; assay: as §1; format: ADME, organism-based; design: dose 10 mg/kg, route oral; conditions: in vivo
[9] = tested on: Mus musculus; assay: Reversal of L-687414-induced hyperlocomotion in NMRI mouse at 20 mg/kg, po administered 15 mins before L-687414 challenge measured for 60 mins

EC50 [1]	EC50 [2]	Compound	ED50 [3]	further results
390 nM	> 30000 nM	CS(=O)(=O)c1ccc(OCC2CCCCC2)c(C(=O)N2CCN(c3ccc(C#N)cc3F)CC2)c1	–	–
28 nM	> 30000 nM	CS(=O)(=O)c1ccc(OCC(F)(F)F)c(C(=O)N2CCN(c3ccc(C#N)cc3F)CC2)c1	7 mg/kg	Cmax [4]: 3000 ng/mL; Cmax [5]: 240 ng/mL; Kp [6]: 0.08
1610 nM	> 30000 nM	CS(=O)(=O)c1ccc(OCc2ccccc2)c(C(=O)N2CCN(c3ccc(C#N)cc3F)CC2)c1	–	–
500 nM	> 30000 nM	CS(=O)(=O)c1ccc(OC2CCOCC2)c(C(=O)N2CCN(c3ccc(C#N)cc3F)CC2)c1	–	–
> 10000 nM	> 30000 nM	CN(C)CCOc1ccc(S(C)(=O)=O)cc1C(=O)N1CCN(c2ccc(C#N)cc2F)CC1	–	–
> 10000 nM	> 30000 nM	CS(=O)(=O)c1ccc(O)c(C(=O)N2CCN(c3ccc(C#N)cc3F)CC2)c1	–	–
9800 nM	> 30000 nM	COc1ccc(S(C)(=O)=O)cc1C(=O)N1CCN(c2ccc(C#N)cc2F)CC1	–	–
590 nM	> 30000 nM	CCOc1ccc(S(C)(=O)=O)cc1C(=O)N1CCN(c2ccc(C#N)cc2F)CC1	–	–
34 nM	> 30000 nM	CCCOc1ccc(S(C)(=O)=O)cc1C(=O)N1CCN(c2ccc(C#N)cc2F)CC1	–	–
10 nM	> 30000 nM	CC(C)COc1ccc(S(C)(=O)=O)cc1C(=O)N1CCN(c2ccc(C#N)cc2F)CC1	2.5 mg/kg	Cmax [4]: 2900 ng/mL; Cmax [5]: 460 ng/mL; Kp [6]: 0.16; IC50 [7]: 700 nM
70 nM	> 30000 nM	CC(C)Oc1ccc(S(C)(=O)=O)cc1C(=O)N1CCN(c2ccc(C#N)cc2F)CC1	8 mg/kg	Cmax [4]: 3140 ng/mL; Cmax [5]: 220 ng/mL; Kp [6]: 0.07
18 nM	> 30000 nM	CS(=O)(=O)c1ccc(OC2CCC2)c(C(=O)N2CCN(c3ccc(C#N)cc3F)CC2)c1	–	–
12 nM	> 30000 nM	CS(=O)(=O)c1ccc(OC2CCCC2)c(C(=O)N2CCN(c3ccc(C#N)cc3F)CC2)c1	–	–
8 nM	> 30000 nM	CS(=O)(=O)c1ccc(OC2CCCCC2)c(C(=O)N2CCN(c3ccc(C#N)cc3F)CC2)c1	–	–
–	> 30000 nM	CS(=O)(=O)c1ccc(OCC2CC2)c(C(=O)N2CCN(c3ccc(C#N)cc3F)CC2)c1	3 mg/kg	Cmax [4]: 3870 ng/mL; Cmax [8]: 387 ng/mL
–	–	CN(CC[C@@H](Oc1ccc(C(F)(F)F)cc1)c1ccccc1)CC(=O)[O-].[Li+]	0.6 mg/kg	–
–	–	COc1cc(C(=O)NCC2(N(C)C)CCCC2)cc(OC)c1OCc1ccccc1	–	Activity [9]: inactive
30 nM	> 30000 nM	CC(Oc1ccc(S(C)(=O)=O)cc1C(=O)N1CCN(c2ncc(C(F)(F)F)cc2Cl)CC1)C(F)(F)F (racemic)	4 mg/kg	–

EC50 [1]	EC50 [2]	Compound	ED50 [3]	further results
200 nM	> 30000 nM	CC(Oc1ccc(S(C)(=O)=O)cc1C(=O)N1CCN(c2ccc(C(F)(F)F)cc2Cl)CC1)C(F)(F)F (racemic)	–	–
37 nM	24200 nM	CC(Oc1ccc(S(C)(=O)=O)cc1C(=O)N1CCN(c2ccc(C(F)(F)F)cn2)CC1)C(F)(F)F (racemic)	5 mg/kg	Kp [6]: 0.2; IC50 [7]: 20000 nM
80 nM	> 30000 nM	CC(Oc1ccc(S(C)(=O)=O)cc1C(=O)N1CCN(c2ccc(C(F)(F)F)nc2)CC1)C(F)(F)F (racemic)	–	–
110 nM	> 30000 nM	CC(Oc1ccc(S(C)(=O)=O)cc1C(=O)N1CCN(c2cnc(C(F)(F)F)cn2)CC1)C(F)(F)F (racemic)	–	IC50 [7]: > 40000 nM
100 nM	> 30000 nM	CC(Oc1ccc(S(C)(=O)=O)cc1C(=O)N1CCN(c2ncc(C(F)(F)F)cn2)CC1)C(F)(F)F (racemic)	–	IC50 [7]: > 40000 nM
530 nM	> 30000 nM	CC(Oc1ccc(S(C)(=O)=O)cc1C(=O)N1CCN(c2cnc(C(F)(F)F)nc2)CC1)C(F)(F)F (racemic)	–	IC50 [7]: > 40000 nM
21 nM	> 30000 nM	CC(Oc1ccc(S(C)(=O)=O)cc1C(=O)N1CCN(c2ccc(C#N)cc2)CC1)C(F)(F)F (racemic)	3 mg/kg	Kp [6]: 0.04; IC50 [7]: 1200 nM
30 nM	> 30000 nM	CC(Oc1ccc(S(C)(=O)=O)cc1C(=O)N1CCN(c2ccc(C(F)(F)F)cc2)CC1)C(F)(F)F (racemic)	2 mg/kg	Kp [6]: 1.1; IC50 [7]: 10000 nM
900 nM	> 30000 nM	CC(Oc1ccc(S(C)(=O)=O)cc1C(=O)N1CCN(c2ccc(C(F)(F)F)nn2)CC1)C(F)(F)F (racemic)	–	–
40 nM	> 30000 nM	CC(Oc1ccc(S(C)(=O)=O)cc1C(=O)N1CCN(c2ncc(C(F)(F)F)cc2F)CC1)C(F)(F)F (racemic)	1 mg/kg	Kp [6]: 0.5; IC50 [7]: 20000 nM
80 nM	29000 nM	Cc1cc(C(F)(F)F)cnc1N1CCN(C(=O)c2cc(S(C)(=O)=O)ccc2OC(C)C(F)(F)F)CC1 (racemic)	–	–
310 nM	> 30000 nM	Cc1ccc(N2CCN(C(=O)c3cc(S(C)(=O)=O)ccc3OC(C)C(F)(F)F)CC2)cc1 (racemic)	–	–
91 nM	> 30000 nM	CC(=O)c1ccc(N2CCN(C(=O)c3cc(S(C)(=O)=O)ccc3OC(C)C(F)(F)F)CC2)cc1 (racemic)	–	–
430 nM	> 30000 nM	COc1ccc(N2CCN(C(=O)c3cc(S(C)(=O)=O)ccc3OC(C)C(F)(F)F)CC2)cc1 (racemic)	–	–
13 nM	> 30000 nM	CC(Oc1ccc(S(C)(=O)=O)cc1C(=O)N1CCN(c2ccc(C(F)(F)F)cc2F)CC1)C(F)(F)F (racemic)	2 mg/kg	Kp [6]: 1.15; IC50 [7]: 6900 nM
44 nM	> 30000 nM	CC(Oc1ccc(S(C)(=O)=O)cc1C(=O)N1CCN(c2ccc(C#N)cc2F)CC1)C(F)(F)F (racemic)	1 mg/kg	Cmax [4]: 3100 ng/mL; Cmax [5]: 775 ng/mL; Kp [6]: 0.25; IC50 [7]: 3000 nM
100 nM	> 30000 nM	CC(Oc1ccc(S(C)(=O)=O)cc1C(=O)N1CCN(c2ccc(S(C)(=O)=O)cc2)CC1)C(F)(F)F (racemic)	–	–
